In test [1] the target is T1, Transient receptor potential cation channel subfamily V member 1 (Homo sapiens, UniProt Q8NER1). Briefly: Antagonist activity at human TRPV1 expressed in tetracycline-stimulated HEK293 cells assessed as inhibition of capsaicin-induced intracellular calcium levels by fluorimetric assay relative to control. Format: functional, cell-based. (In general: Calcium assays in cells follow changes in intracellular calcium, usually with a dye or a luminescent sensor.)

In test [2] the target is T1, Transient receptor potential cation channel subfamily V member 1. Nature of the test: Antagonist activity at human TRPV1 expressed in tetracycline-stimulated HEK293 cells assessed as inhibition of capsaicin-induced intracellular calcium levels by fluorimetric assay. The format is functional, cell-based.
Test [3] shares this target. Nature of the test: Agonist activity at human TRPV1 expressed in HEK293 cells assessed as increase in intracellular calcium levels by fluorimetric assay without tetracycline-stimulation. The format is functional, cell-based. Put shortly:
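Non-induced HEK T-REx hTRPV1 cells (no tetracycline) loaded with Fluo-4/AM 1 µM plus probenecid 2 mM for 1 h at 37 °C, then equilibrated 30 min in HEPES buffer pH 7.4. Compounds at 100 µM (10 µM where solubility poor), DMSO ≤0.1%. Fluorescence read at 488/520 nm, 22–24 °C, triplicate wells. Response given as % of 1 µM ionomycin; n = 4–6.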

For test [4] the target is unchanged. Briefly: Agonist activity at human TRPV1 expressed in tetracycline-stimulated HEK293 cells assessed as increase in intracellular calcium levels by fluorimetric assay relative to control. Format: functional, cell-based. In outline:
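Tetracycline induction (0.1 µg/mL, 16–24 h) of HEK T-REx hTRPV1 cells, then Fluo-4/AM loading (1 µM, with probenecid 2 mM, 1 h, 37 °C) and a 30 min rest in HEPES buffer pH 7.4. Screening at 100 µM, then full concentration–response for compounds above 50%. Ex 488/em 520 nm, 22–24 °C, triplicate wells.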

Test [5] shares this target. Briefly: Agonist activity at human TRPV1 expressed in tetracycline-stimulated HEK293 cells assessed as increase in intracellular calcium levels by fluorimetric assay. Format: functional, cell-based.
Test [6] has the same target. Nature of the test: Displacement of [3H]resiniferatoxin from human TRPV1. A general note: In a radioligand displacement assay an active substance lowers the binding of a labelled ligand.

Calls of active or inactive are those of the source. The rule behind the calls is not given here.

T1 sequence (Q8NER1 whole entry): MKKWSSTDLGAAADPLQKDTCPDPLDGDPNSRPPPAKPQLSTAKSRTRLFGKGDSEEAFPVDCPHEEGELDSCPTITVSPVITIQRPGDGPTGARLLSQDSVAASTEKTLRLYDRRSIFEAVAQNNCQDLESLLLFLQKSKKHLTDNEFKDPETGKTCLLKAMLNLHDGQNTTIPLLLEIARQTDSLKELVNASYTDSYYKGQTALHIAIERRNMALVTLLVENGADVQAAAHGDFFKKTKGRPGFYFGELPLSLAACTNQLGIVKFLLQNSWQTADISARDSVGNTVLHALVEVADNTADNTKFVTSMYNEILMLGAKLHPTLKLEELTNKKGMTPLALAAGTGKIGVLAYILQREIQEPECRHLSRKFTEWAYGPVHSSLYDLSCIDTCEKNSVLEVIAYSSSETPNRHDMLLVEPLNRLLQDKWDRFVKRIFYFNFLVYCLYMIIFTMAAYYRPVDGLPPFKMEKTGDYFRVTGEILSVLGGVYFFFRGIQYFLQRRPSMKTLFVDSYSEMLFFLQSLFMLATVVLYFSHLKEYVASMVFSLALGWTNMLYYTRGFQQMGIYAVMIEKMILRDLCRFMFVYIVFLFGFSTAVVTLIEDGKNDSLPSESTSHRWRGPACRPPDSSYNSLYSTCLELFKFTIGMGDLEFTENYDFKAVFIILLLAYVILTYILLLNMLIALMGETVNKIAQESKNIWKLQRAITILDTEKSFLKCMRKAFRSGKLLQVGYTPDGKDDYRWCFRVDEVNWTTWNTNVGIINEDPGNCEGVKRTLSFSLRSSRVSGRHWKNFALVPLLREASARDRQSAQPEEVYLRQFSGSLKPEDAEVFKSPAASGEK

What is called Emax is the maximal effect, on the per cent scale that the assay sets. As a reminder, the EC50 is the midpoint of the concentration-response curve. With `O=C(/C=C/C=C/c1ccc2c(c1)OCO2)Nc1ccc(Cl)cc1`, the Emax in test [1] turned out to be 94%. The half-maximal effective concentration (EC50) in test [2] was 10 nM.
As to `COc1cc(/C=C/C(=O)N2CCCCC2)ccc1O`, the Emax in test [1] is 93%. For the same compound, the EC50 in test [2] is 2 nM.
The matching figures for `COc1cc(/C=C/C(=O)N2CCSCC2)ccc1O`: 93% and 2.51 nM.
The matching figures for `COc1cc(/C=C/C(=O)NCC(C)C)ccc1O`: 94% and 6.31 nM.
As to `COc1cc(/C=C/C(=O)N2CCOCC2)ccc1O`, the Emax in test [1] turned out to be 92%. For the same compound, in test [2], the EC50 is 2.51 nM.
In the case of `O=C(/C=C/C=C/c1ccc2c(c1)OCO2)N1CCOCC1`, in test [3], the result was inactive. Besides, the Emax in test [4] was determined as 93%. Moreover, the EC50 in test [5] was 2510 nM.
Take `COc1cc(CNC(=O)CCCC/C=C/C(C)C)ccc1O`: the Emax in test [4] came to 97%.
As for `Oc1cc2c(cc1O)CN(C(=S)NCCc1ccc(Cl)cc1)CCC2` [CAPSAZEPINE], the Emax in test [1] amounted to 92%. Besides, the EC50 in test [2] was 2510 nM.
On to `O=C(/C=C/c1ccc2c(c1)OCO2)N1CCCCC1` [ILEPCIMIDE], for which the outcome in test [3] was inactive. In test [4], the maximal response (Emax) is 66%. Besides, the EC50 in test [5] is 20000 nM.
For `O=C(/C=C/CCc1ccc2c(c1)OCO2)N1CCCCC1` [PIPERANINE] the same measures were “inactive”, 88% and 3980 nM.
As to `O=C(/C=C/C=C/c1ccc2c(c1)OCO2)N1CCCCC1` [PIPERINE], the outcome in test [3] and in test [6] was inactive. The Emax in test [4] was 91%. In addition, in test [5], the EC50 is 3160 nM.
Consider `CC(C)CNC(=O)/C=C/C=C/c1ccc2c(c1)OCO2` [PIPERLONGUMININE], for which the Emax in test [1] stood at 94%. Besides, the EC50 in test [2] was 6.31 nM.
`O=C(CCCCc1ccc2c(c1)OCO2)N1CCCCC1` [TETRAHYDROPIPERINE]: in test [3], the outcome was inactive. The Emax in test [4] amounted to 90%. For the same compound, the EC50 in test [5] was 6310 nM.
